Active and inactive are the calls of the source. The rule behind the calls is not given here.
How the values were obtained:
[1] = Aqueous solubility of the compound in 1% DMSO; assay type: physicochemical; conditions: buffer
BXPC-3 [2] = experiment: Antiinvasive activity in S100P expressing human BXPC-3 cells assessed as inhibition of cell invasion at 10 uM incubated for 48 hrs by transwell invasion assay; assay type: functional, cell-based
Procedure, shortened: (§1)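 Matrigel-coated Transwell (PET membrane, 8 μm pores). BxPC-3 (RPMI-1640) or Panc-1 (DMEM) cells were seeded at 2 × 10^5 cells/mL in serum-free medium in the upper chamber, with 10% FBS below as chemoattractant. Cells were given 10 μM compound (0.1% DMSO final) for 48 h at 37 °C, 5% CO2. Invaded cells were Diff-Quik stained and counted in five ×100 fields. Three independent experiments.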

[3] = Aqueous solubility of the compound in 0.1% DMSO; assay type: physicochemical; conditions: buffer
Homo sapiens = organism: Homo sapiens; experiment: Inhibition of human recombinant S100P/RAGE interaction incubated for 1 hr and measured by ELISA based binding assay
Procedure, shortened: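 His-tagged human S100P, expressed in E. coli BL21 and Ni-NTA purified, was coated at 2 μM in PBS pH 7.4 with 1 mM CaCl2, 10 μM ZnCl2 and 0.5 mM MgCl2 overnight at 37 °C, then blocked with 1% BSA for 2 h. Wells got increasing compound concentrations in triplicate, then human RAGE-Fc for 1 h at 37 °C, anti-human HRP for 1 h, and TMB for 20 min. Read at 450 nm, normalized to S100P+RAGE-Fc; IC50 estimated.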

BXPC-3 [4] = experiment: Cytotoxicity against S100P expressing human BXPC-3 cells assessed as reduction in cell viability at 10 uM measured after 24 hrs by MTS assay; assay type: functional, cell-based
Procedure, shortened: (§2)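 1 × 10^5 BxPC-3 (RPMI-1640) or Panc-1 (DMEM high glucose) cells, in medium with 10% FBS, were allowed to adhere for 24 h, then given 10 μM compound. MTS absorbance was read at 492 nm every 24 h. Background was subtracted and values normalized to untreated cells. n = 3 separate experiments.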

BXPC-3 [5] = experiment: Cytotoxicity against S100P expressing human BXPC-3 cells assessed as LDH release at 10 uM measured after 24 hrs by LDH assay; assay type: functional, cell-based
Procedure, shortened: (§3)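 1 × 10^5 BxPC-3 (RPMI-1640) or Panc-1 (DMEM high glucose) cells were allowed to adhere for 24 h, then given 10 μM compound. Membrane integrity was measured by LDH release (CytoTox-ONE) every 24 h for up to 3 days, with background OD subtracted.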

PANC-1 [6] = experiment: Antiinvasive activity in human PANC-1 cells assessed as inhibition of cell invasion at 10 uM incubated for 48 hrs by transwell invasion assay; assay type: functional, cell-based; procedure, shortened: as §1
PANC-1 [7] = experiment: Cytotoxicity against human PANC-1 cells assessed as LDH release at 10 uM measured after 24 hrs by LDH assay; assay type: functional, cell-based; procedure, shortened: as §3
PANC-1 [8] = experiment: Cytotoxicity against human PANC-1 cells assessed as reduction in cell viability at 10 uM measured after 24 hrs by MTS assay; assay type: functional, cell-based; procedure, shortened: as §2
PANC-1 [9] = experiment: Antiinvasive activity in human PANC-1 cells assessed as inhibition of cell invasion at 100 to 200 uM incubated for 48 hrs by transwell invasion assay; conditions: dose 100-200 µM
BXPC-3 [10] = experiment: Antiinvasive activity in S100P expressing human BXPC-3 cells assessed as inhibition of cell invasion at 100 to 200 uM incubated for 48 hrs by transwell invasion assay; conditions: dose 100-200 µM

| Compound | solubility [1] | Activity (BXPC-3 [2]) | solubility [3] | INH (Homo sapiens) [nM] | Activity (BXPC-3 [4]) | Activity (BXPC-3 [5]) | Activity (PANC-1 [6]) | Activity (PANC-1 [7]) | Activity (PANC-1 [8]) | Activity (PANC-1 [9]) | Activity (BXPC-3 [10]) |
| --- | --- | --- | --- | --- | --- | --- | --- | --- | --- | --- | --- |
| O=C1C2C3c4ccccc4C([N+](=O)[O-])(c4ccccc43)C2C(=O)N1c1cccc(F)c1 (centres undefined) | Soluble | Active | Soluble | 100 | inactive | inactive | inactive | inactive | inactive |  |  |
| O=C1C2C3c4ccccc4C(c4ccccc43)C2C(=O)N1c1ccc(F)cc1 (centres undefined) | Soluble | Active | Soluble | 10 | inactive | inactive | inactive | inactive | inactive |  |  |
| N#CCCn1cc(C(=O)Nc2ccc(C(=O)O)cc2)c(-c2ccccc2)n1 |  | Active |  |  | inactive | inactive | inactive | inactive | inactive |  |  |
| O=C(O)c1cc(=O)c2c(OCC(O)COc3cccc4oc(C(=O)O)cc(=O)c34)cccc2o1 |  | inactive |  |  | inactive | inactive | inactive | inactive | inactive | Active | Active |
| O=C1C2C3c4ccccc4C(c4ccccc43)C2C(=O)N1c1ccccc1 (centres undefined) | Soluble | Active | Soluble | 10 | inactive | inactive | inactive | inactive | inactive |  |  |
| O=C(Cc1cc(O)n[nH]1)N/N=C/c1c(Cl)cccc1Cl |  | Active |  |  | inactive | inactive | inactive | inactive | inactive |  |  |
| COc1ccc(/C=C2/C(=O)NC(=O)N(c3ccc(Cl)c(Cl)c3)C2=O)cc1C(=O)O |  | Active |  |  | inactive | inactive | inactive | inactive | inactive |  |  |
| O=C1C2C3c4ccccc4C(c4ccccc43)C2C(=O)N1c1cccc(F)c1 (centres undefined) | Soluble | Active | Soluble | 10 | inactive | inactive | inactive | inactive | inactive |  |  |
| O=C(O)c1ccc(N2C(=O)C3C4c5ccccc5C([N+](=O)[O-])(c5ccccc54)C3C2=O)cc1 (centres undefined) | Soluble | Active | Soluble | < 10 | inactive | inactive | inactive | inactive | inactive |  |  |
| O=C(O)c1cccc(N2C(=O)C3C4c5ccccc5C([N+](=O)[O-])(c5ccccc54)C3C2=O)c1 (centres undefined) |  | Active |  | 10 | inactive | inactive | inactive | inactive | inactive |  |  |
| Cc1ccc(-c2ccc(=O)n(CC(=O)Nc3ccc(-n4cnnn4)cc3)n2)cc1 |  | Active |  |  | inactive | inactive | inactive | inactive | inactive |  |  |

— ChEMBL document CHEMBL4765393, “Discovery of novel small molecule inhibitors of S100P with in vitro anti-metastatic effects on pancreatic cancer cells” (Eur J Med Chem, 2020)
